According to ChEMBL document CHEMBL1140915, “Second-generation highly potent and selective inhibitors of the hepatitis C virus NS3 serine protease” (J Med Chem, 2009):

Experiments:
[1] = Bioavailability in monkey at 3 mg/kg, po administered with 0.4% hydroxypropyl methylcellulose; format: ADME, organism-based, Macaca mulatta; conditions: rhesus monkey, in vivo
[2] = tested on: Hepatitis C virus; assay: Antiviral activity against HCV assessed as inhibition of virus replication by cell based assay in absence of human serum; format: functional, Hepacivirus hominis
Summary of the method: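 Replicon-based cellular assay run without human serum. EC90 is the concentration that inhibits replicon replication by 90%. Compounds were tested as rapidly equilibrating P1 diastereomer mixtures.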

[3] = Inhibition of HCV NS3 protease in absence of human serum; set-up: species or system Hepacivirus hominis
Summary of the method: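 Continuous enzymatic assay using NS4A-tethered single-chain HCV NS3 serine protease, without human serum. Ki* is the equilibrium constant, which includes the reversible covalent ketone–serine bond. Compounds were tested as P1 diastereomer mixtures (2:1 to 1:2) that equilibrate rapidly under assay conditions.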

[4] = AUC in rat at 10 mg/kg, po administered with 20% HPBCD; format: ADME, organism-based; set-up: dose 10 mg/kg, route oral; conditions: plasma
[5] = Selectivity for HCV NS3 protease over human neutrophil elastase
Summary of the method: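 Compounds were also assayed against human neutrophil elastase. Selectivity is expressed as the HNE/HCV ratio of the two enzyme potencies.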

[6] = Half life in rat at 3 mg/kg, iv administered with 0.4% hydroxypropyl methylcellulose; format: ADME, organism-based; set-up: dose 3 mg/kg, route intravenous; conditions: in vivo
[7] = Half life in monkey at 1 mg/kg, iv administered with 0.4% hydroxypropyl methylcellulose; format: ADME, organism-based, Macaca mulatta; set-up: dose 1 mg/kg, route intravenous; conditions: rhesus monkey, in vivo
[8] = Bioavailability in rat at 10 mg/kg, po administered with 0.4% hydroxypropyl methylcellulose; format: ADME, organism-based; conditions: in vivo
[9] = AUC in dog at 3 mg/kg, po administered with 0.4% hydroxypropyl methylcellulose; format: ADME, organism-based, Canis lupus familiaris; set-up: dose 3 mg/kg, route oral; conditions: in vivo
[10] = AUC in monkey at 3 mg/kg, po administered with 0.4% hydroxypropyl methylcellulose; format: ADME, organism-based, Macaca mulatta; set-up: dose 3 mg/kg, route oral; conditions: rhesus monkey, in vivo
[11] = Drug level in rat liver after 6 hrs; format: ADME, tissue-based; conditions: read-out: Drug uptake
Summary of the method: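 In rat, compound level in liver was measured 6 h after dosing in 0.4% MC and reported as ng/g tissue.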

[12] = AUC in monkey at 1 mg/kg, iv administered with 0.4% hydroxypropyl methylcellulose; format: ADME, organism-based, Macaca mulatta; set-up: dose 1 mg/kg, route intravenous; conditions: rhesus monkey, in vivo
[13] = AUC in dog at 2 mg/kg, iv administered with 0.4% hydroxypropyl methylcellulose; format: ADME, organism-based, Canis lupus familiaris; set-up: dose 2 mg/kg, route intravenous; conditions: in vivo
[14] = Half life in dog at 2 mg/kg, iv administered with 0.4% hydroxypropyl methylcellulose; format: ADME, organism-based, Canis lupus familiaris; set-up: dose 2 mg/kg, route intravenous; conditions: in vivo
[15] = AUC in rat at 10 mg/kg, po administered with 0.4% hydroxypropyl methyl cellulose; format: ADME, organism-based; set-up: dose 10 mg/kg, route oral; conditions: in vivo
[16] = Bioavailability in dog at 3 mg/kg, po administered with 0.4% hydroxypropyl methylcellulose; format: ADME, organism-based, Canis lupus familiaris; conditions: in vivo
[17] = AUC in rat at 3 mg/kg, iv administered with 0.4% hydroxypropyl methylcellulose; format: ADME, organism-based; set-up: dose 3 mg/kg, route intravenous; conditions: in vivo

| EC90 [2] | Ki [3] | AUC [4] | Ratio [5] | SMILES | further results |
| --- | --- | --- | --- | --- | --- |
| 350 nM | 14 nM |  |  | CC(C)(C)NC(=O)N[C@H](C(=O)N1C[C@H]2[C@@H]([C@H]1C(=O)NC(CC1CCC1)C(=O)C(N)=O)C2(C)C)C(C)(C)C (stereo partly drawn) [BOCEPREVIR] | bioavailability [1]: 4% |
| 45 nM | 2 nM | 0.45 µM·h | 2400 | C=CCNC(=O)C(=O)C(CCCC)NC(=O)[C@@H]1[C@@H]2[C@H](CN1C(=O)[C@@H](NC(=O)NC(CN1C(=O)CC(C)(C)CC1=O)C(C)(C)C)C1CCCCC1)C2(C)C (single isomer, unassigned) |  |
| 40 nM | 6 nM | 0.36 µM·h | 9500 | C=CCNC(=O)C(=O)C(CCCC)NC(=O)[C@@H]1[C@@H]2[C@H](CN1C(=O)[C@@H](NC(=O)NC(CN1C(=O)CN(C)CC1=O)C(C)(C)C)C(C)(C)C)C2(C)C (single isomer, unassigned) |  |
| 150 nM | 8 nM | 0.44 µM·h | 69000 | C=CCNC(=O)C(=O)C(CCCC)NC(=O)[C@@H]1[C@@H]2[C@H](CN1C(=O)[C@@H](NC(=O)N[C@@H](CN1C(=O)CCCC1=O)C(C)(C)C)C(C)(C)C)C2(C)C (stereo partly drawn) |  |
| 40 nM | 4 nM | 1.58 µM·h | 9300 | C=CCNC(=O)C(=O)C(CCCC)NC(=O)[C@@H]1[C@@H]2[C@H](CN1C(=O)[C@@H](NC(=O)NC(CN1C(=O)CC(C)(C)CC1=O)C(C)(C)C)C(C)(C)C)C2(C)C (single isomer, unassigned) |  |
| 30 nM | 7 nM | 0.5 µM·h | 11000 | C=CCNC(=O)C(=O)C(CCC1CC1)NC(=O)[C@@H]1[C@@H]2[C@H](CN1C(=O)[C@@H](NC(=O)NC(CN1C(=O)CC(C)(C)CC1=O)C(C)(C)C)C(C)(C)C)C2(C)C (single isomer, unassigned) |  |
| 30 nM | 4 nM | 1.2 µM·h | 7100 | C=CCNC(=O)C(=O)C(CC1CC1)NC(=O)[C@@H]1[C@@H]2[C@H](CN1C(=O)[C@@H](NC(=O)NC(CN1C(=O)CC(C)(C)CC1=O)C(C)(C)C)C(C)(C)C)C2(C)C (single isomer, unassigned) | half-life [6]: 7.4 h; half-life [7]: 2.3 h; bioavailability [8]: 22%; AUC [9]: 1.2 µM·h; AUC [10]: 0.1 µM·h; bioavailability [1]: 4%; concentration at 6 h [11]: 1800 ng/g; AUC [12]: 0.7 µM·h; AUC [13]: 2.2 µM·h; half-life [14]: 2.7 h; AUC [15]: 0.9 µM·h; bioavailability [16]: 35%; AUC [17]: 1.6 µM·h |
| 1000 nM | 8 nM |  | 1200 | C=CCNC(=O)C(=O)C(CCCC)NC(=O)[C@@H]1[C@@H]2[C@H](CN1C(=O)[C@@H](NC(=O)NC(CN1C(=O)CNC1=O)C(C)(C)C)C(C)(C)C)C2(C)C (single isomer, unassigned) |  |
